Converted amounts (≈) assume the structure as drawn.
What was measured:
Format in all cases: functional
Proteus mirabilis = experiment: Antibacterial activity against Proteus mirabilis isolated from patient with diabetic foot infection after 18 to 24 hrs by broth microdilution method
Procedure, shortened: (§1)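 Isolates were subcultured on Trypticase soy blood agar and tested by broth microdilution in cation-adjusted Mueller-Hinton broth. In-house trays of twofold drug dilutions were stored at −70°C. Overnight colonies gave a final inoculum of about 5 × 10^5 CFU/ml. Plates were read after 18 to 24 h at 37°C.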

[1] = system: Staphylococcus lugdunensis; experiment: Antibacterial activity against Staphylococcus lugdunensis isolated from patient with diabetic foot infection assessed as percent resistant isolates after 18 to 24 hrs by broth microdilution method
Procedure, shortened: (§2)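 Aerobes subcultured on Trypticase soy blood agar, then broth microdilution in cation-adjusted Mueller-Hinton broth. Trays prepared in-house with twofold dilutions and stored at −70°C. Overnight colonies suspended to about 5 × 10^5 CFU/ml final. Read after 18 to 24 h at 37°C. QC strains included S. aureus ATCC 29213 and E. coli ATCC 25922.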

[2] = system: Staphylococcus haemolyticus; experiment: Antibacterial activity against Staphylococcus haemolyticus isolated from patient with diabetic foot infection after 18 to 24 hrs by broth microdilution method
Klebsiella aerogenes = experiment: Antibacterial activity against Enterobacter aerogenes isolated from patient with diabetic foot infection after 18 to 24 hrs by broth microdilution method; procedure, shortened: as §1
[3] = system: Staphylococcus epidermidis; experiment: Antibacterial activity against Staphylococcus epidermidis isolated from patient with diabetic foot infection after 18 to 24 hrs by broth microdilution method; procedure, shortened: as §1
Corynebacterium striatum [4] = experiment: Antibacterial activity against Corynebacterium striatum isolated from patient with diabetic foot infection after 48 hrs by broth microdilution method
Procedure, shortened: (§3)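 Isolates were subcultured on Trypticase soy blood agar. Broth microdilution used cation-adjusted Mueller-Hinton broth with lysed horse blood, in-house trays of twofold drug dilutions stored at −70°C. Colonies from overnight growth gave a final inoculum of about 5 × 10^5 CFU/ml. Trays were read after 18 to 24 h at 37°C, up to 48 h for some strains.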

Streptococcus pyogenes = experiment: Antibacterial activity against Streptococcus pyogenes isolated from patient with diabetic foot infection after 18 to 24 hrs by broth microdilution method
Procedure, shortened: (§4)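 Streptococcal isolates were subcultured on Trypticase soy blood agar. Broth microdilution used cation-adjusted Mueller-Hinton broth with lysed horse blood, in in-house trays of serial twofold drug dilutions stored at −70°C. Overnight colonies were suspended to a final inoculum of approximately 5 × 10^5 CFU/ml. MIC was read after 18 to 24 h incubation at 37°C.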

Enterobacter cloacae = experiment: Antibacterial activity against Enterobacter cloacae isolated from patient with diabetic foot infection after 18 to 24 hrs by broth microdilution method; procedure, shortened: as §1
[5] = system: Staphylococcus lugdunensis; experiment: Antibacterial activity against Staphylococcus lugdunensis isolated from patient with diabetic foot infection after 18 to 24 hrs by broth microdilution method
Procedure, shortened: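 Subcultured on Trypticase soy blood agar, then broth microdilution in cation-adjusted Mueller-Hinton broth. Trays were made in-house with serial twofold drug dilutions and stored at −70°C. Inoculum was colonies from overnight growth, final approximately 5 × 10^5 CFU/ml. MIC was read after 18 to 24 h at 37°C. QC strains: S. aureus ATCC 29213 and E. coli ATCC 25922.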

Klebsiella oxytoca = experiment: Antibacterial activity against Klebsiella oxytoca isolated from patient with diabetic foot infection after 18 to 24 hrs by broth microdilution method; procedure, shortened: as §1
Staphylococcus aureus = experiment: Antibacterial activity against methicillin-sensitive Staphylococcus aureus isolated from patient with diabetic foot infection assessed as percent resistant isolates after 18 to 24 hrs by broth microdilution method
Procedure, shortened: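 Isolates grown on Trypticase soy blood agar, then tested by broth microdilution in unsupplemented cation-adjusted Mueller-Hinton broth. In-house trays held serial twofold drug dilutions and were stored at −70°C. Overnight colonies were suspended to a final inoculum near 5 × 10^5 CFU/ml, and trays read after 18–24 h at 37°C. QC strains: S. aureus ATCC 29213, E. coli ATCC 25922.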

Corynebacterium accolens [6] = experiment: Antibacterial activity against Corynebacterium accolens isolated from patient with diabetic foot infection after 48 hrs by broth microdilution method; procedure, shortened: as §3
Corynebacterium simulans [7] = experiment: Antibacterial activity against Corynebacterium simulans isolated from patient with diabetic foot infection after 48 hrs by broth microdilution method; procedure, shortened: as §3
Proteus vulgaris = experiment: Antibacterial activity against Proteus vulgaris isolated from patient with diabetic foot infection after 18 to 24 hrs by broth microdilution method; procedure, shortened: as §1
Providencia rettgeri = experiment: Antibacterial activity against Proteus rettgeri isolated from patient with diabetic foot infection assessed as percent resistant isolates after 18 to 24 hrs by broth microdilution method; procedure, shortened: as §2
Streptococcus agalactiae = experiment: Antibacterial activity against Streptococcus agalactiae isolated from patient with diabetic foot infection after 18 to 24 hrs by broth microdilution method; procedure, shortened: as §4
Corynebacterium simulans [8] = experiment: Antibacterial activity against Corynebacterium simulans isolated from patient with diabetic foot infection assessed as percent resistant isolates after 48 hrs by broth microdilution method
Procedure, shortened: (§5)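 Isolates subcultured on Trypticase soy blood agar. Broth microdilution in cation-adjusted Mueller-Hinton broth with lysed horse blood, using in-house twofold dilution trays stored at −70°C. Inoculum from overnight colonies at about 5 × 10^5 CFU/ml final. Read after 18 to 24 h at 37°C, up to 48 h for some Corynebacterium strains.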

Corynebacterium jeikeium = experiment: Antibacterial activity against Corynebacterium jeikeium isolated from patient with diabetic foot infection assessed as percent resistant isolates after 48 hrs by broth microdilution method; procedure, shortened: as §5
Corynebacterium accolens [9] = experiment: Antibacterial activity against Corynebacterium accolens isolated from patient with diabetic foot infection assessed as percent resistant isolates after 48 hrs by broth microdilution method; procedure, shortened: as §5
Corynebacterium striatum [10] = experiment: Antibacterial activity against Corynebacterium striatum isolated from patient with diabetic foot infection assessed as percent resistant isolates after 48 hrs by broth microdilution method; procedure, shortened: as §5

| SMILES | MIC50 (Proteus mirabilis) [µg/mL] | MIC90 (Proteus mirabilis) [µg/mL] | Activity [1] [%] | MIC50 [2] [µg/mL] | MIC90 [2] [µg/mL] | MIC50 (Klebsiella aerogenes) [µg/mL] | MIC90 (Klebsiella aerogenes) [µg/mL] | MIC50 [3] [µg/mL] | MIC90 [3] [µg/mL] | MIC50 (Corynebacterium striatum [4]) [µg/mL] | MIC90 (Corynebacterium striatum [4]) [µg/mL] | MIC50 (Streptococcus pyogenes) [µg/mL] | MIC90 (Streptococcus pyogenes) [µg/mL] | MIC50 (Enterobacter cloacae) [µg/mL] | MIC90 (Enterobacter cloacae) [µg/mL] | MIC50 [5] [µg/mL] | MIC90 [5] [µg/mL] | MIC50 (Klebsiella oxytoca) [µg/mL] | MIC90 (Klebsiella oxytoca) [µg/mL] | Activity (Staphylococcus aureus) [%] | further results |
| --- | --- | --- | --- | --- | --- | --- | --- | --- | --- | --- | --- | --- | --- | --- | --- | --- | --- | --- | --- | --- | --- |
| C[C@@H](O)[C@H]1C(=O)N2C(C(=O)O)=C(S[C@@H]3CN[C@H](C(=O)Nc4cccc(C(=O)O)c4)C3)[C@H](C)[C@H]12 [ERTAPENEM] | ≤ 0.015 | 0.25 (≈ 0.526 µM) | 0 | 4 (≈ 8.41 µM) | > 32 | 0.06 (≈ 0.126 µM) | 0.5 (≈ 1.05 µM) | 2 (≈ 4.21 µM) | 8 (≈ 16.8 µM) | 0.5 (≈ 1.05 µM) | 1 (≈ 2.1 µM) | ≤ 0.015 | ≤ 0.015 | 0.06 (≈ 0.126 µM) | 0.5 (≈ 1.05 µM) | 0.5 (≈ 1.05 µM) | 1 (≈ 2.1 µM) | ≤ 0.015 | ≤ 0.015 | 0 | MIC50 (Corynebacterium accolens [6]): 0.5 µg/mL (≈ 1.05 µM); MIC90 (Corynebacterium accolens [6]): 1 µg/mL (≈ 2.1 µM); MIC50 (Corynebacterium simulans [7]): 0.5 µg/mL (≈ 1.05 µM); MIC90 (Corynebacterium simulans [7]): 1 µg/mL (≈ 2.1 µM); MIC50 (Proteus vulgaris): ≤ 0.015 µg/mL; MIC90 (Proteus vulgaris): 0.25 µg/mL (≈ 0.526 µM); Activity (Providencia rettgeri): 0%; MIC50 (Streptococcus agalactiae): 0.06 µg/mL (≈ 0.126 µM); MIC90 (Streptococcus agalactiae): 0.06 µg/mL (≈ 0.126 µM) |
| C[C@@H](O)[C@H]1C(=O)N2C(C(=O)O)=C(SCCNC=N)C[C@H]12 [IMIPENEM ANHYDROUS] | 0.5 (≈ 1.67 µM) | 4 (≈ 13.4 µM) | 0 | 0.06 (≈ 0.2 µM) | 16 (≈ 53.4 µM) | 1 (≈ 3.34 µM) | 2 (≈ 6.68 µM) | 0.125 (≈ 0.418 µM) | 0.5 (≈ 1.67 µM) | 0.03 (≈ 0.1 µM) | 0.125 (≈ 0.418 µM) | ≤ 0.015 | ≤ 0.015 | 1 (≈ 3.34 µM) | 2 (≈ 6.68 µM) | 0.03 (≈ 0.1 µM) | 0.06 (≈ 0.2 µM) | 0.25 (≈ 0.835 µM) | 1 (≈ 3.34 µM) | 0 | Activity (Corynebacterium simulans [8]): 0%; MIC50 (Corynebacterium accolens [6]): 0.03 µg/mL (≈ 0.1 µM); MIC90 (Corynebacterium accolens [6]): 0.125 µg/mL (≈ 0.418 µM); MIC50 (Corynebacterium simulans [7]): 0.03 µg/mL (≈ 0.1 µM); MIC90 (Corynebacterium simulans [7]): 0.125 µg/mL (≈ 0.418 µM); Activity (Corynebacterium jeikeium): 30%; MIC50 (Proteus vulgaris): 0.5 µg/mL (≈ 1.67 µM); MIC90 (Proteus vulgaris): 4 µg/mL (≈ 13.4 µM); Activity (Corynebacterium accolens [9]): 0%; Activity (Corynebacterium striatum [10]): 0%; Activity (Providencia rettgeri): 0%; MIC50 (Streptococcus agalactiae): ≤ 0.015 µg/mL; MIC90 (Streptococcus agalactiae): ≤ 0.015 µg/mL |
| C[C@@H](O)[C@H]1C(=O)N2C(C(=O)O)=C(S[C@@H]3CN[C@H](C(=O)N(C)C)C3)[C@H](C)[C@H]12 [MEROPENEM] | 0.06 (≈ 0.156 µM) | 0.125 (≈ 0.326 µM) | 0 | 1 (≈ 2.61 µM) | 32 (≈ 83.4 µM) | 0.06 (≈ 0.156 µM) | 0.5 (≈ 1.3 µM) | 1 (≈ 2.61 µM) | 4 (≈ 10.4 µM) | 0.125 (≈ 0.326 µM) | 0.25 (≈ 0.652 µM) | ≤ 0.015 | ≤ 0.015 | 0.06 (≈ 0.156 µM) | 0.5 (≈ 1.3 µM) | 0.25 (≈ 0.652 µM) | 0.5 (≈ 1.3 µM) | 0.03 (≈ 0.0782 µM) | 0.06 (≈ 0.156 µM) | 0 | Activity (Corynebacterium simulans [8]): 0%; MIC50 (Corynebacterium accolens [6]): 0.125 µg/mL (≈ 0.326 µM); MIC90 (Corynebacterium accolens [6]): 0.25 µg/mL (≈ 0.652 µM); MIC50 (Corynebacterium simulans [7]): 0.125 µg/mL (≈ 0.326 µM); MIC90 (Corynebacterium simulans [7]): 0.25 µg/mL (≈ 0.652 µM); Activity (Corynebacterium jeikeium): 20%; MIC50 (Proteus vulgaris): 0.06 µg/mL (≈ 0.156 µM); MIC90 (Proteus vulgaris): 0.125 µg/mL (≈ 0.326 µM); Activity (Corynebacterium accolens [9]): 0%; Activity (Corynebacterium striatum [10]): 0%; Activity (Providencia rettgeri): 0%; MIC50 (Streptococcus agalactiae): 0.06 µg/mL (≈ 0.156 µM); MIC90 (Streptococcus agalactiae): 0.06 µg/mL (≈ 0.156 µM) |

From ChEMBL document CHEMBL1153560, “In vitro activities of doripenem and six comparator drugs against 423 aerobic and anaerobic bacterial isolates from infected diabetic foot wounds” (2008)
